Test results published in ChEMBL document CHEMBL1123823, “[1-Desamino, 7-lysine, 8-arginine]vasotocin: attachment of reporter groups and affinity ligands through the lysine side chain” (J Med Chem, 1987).
Where a SMILES comes first, the peptide text is derived from it. Bridges are numbered along the chain shown (N, C = ends). [ ]: non-standard residue; d: D form. The star is where a group is joined. Benzoyl(4-N3) = [N-]=[N+]=Nc1ccc(C(=O)*)cc1; Mpa = O=C(O)CCS

How the values were obtained:
[1] = tested on: Rattus norvegicus; assay: Antidiuretic activity was determined in water loaded, ethanol-anesthetized rats.; format: functional, Urine
[2] = Toad bladder hydroosmotic activity was determined; format: functional; conditions: read-out: ED50 (the source's name)
Outline: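 Osmometric measurement of bladder water permeability. Bladders were suspended in humidified air, and paper disks holding 8 μL of hypertonic Ringer's, with or without peptide at various concentrations, were placed on the outer surface of the bladder wall. The Ringer's contained NaCl 110, KCl 3.5, CaCl₂ 1, MgCl₂ 1, glucose 5.5 and Tris-HCl 10 mmol/L, pH 7.5, 236 mOsm/kg H₂O. Dose-response curves were constructed.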

[3] = tested on: Rattus norvegicus; assay: (§1) Pressor activity was determined in urethane-anesthetized, phenoxybenzamine treated rats.; format: functional
[4] = tested on: Rattus norvegicus; assay: as §1; format: functional, organism-based; conditions: read-out: pA2 (converted)

| EC50 [2] [nM] | Compound | Antidiuretic activity [1] [U/mg] | Pressor activity [3] [U/mg] | Kb [4] [nM] |
| --- | --- | --- | --- | --- |
| 22 | CC[C@H](C)[C@@H]1NC(=O)[C@H](Cc2ccc(O)cc2)NC(=O)CCSSC[C@@H](C(=O)N[C@@H](CCCCN)C(=O)N[C@@H](CCCN=C(N)N)C(=O)NCC(N)=O)NC(=O)[C@H](CC(N)=O)NC(=O)[C@H](CCC(N)=O)NC1=O ([Mpa]YIQNCKRG-NH2; disulfide 1-6) | 29 | 0 | – |
| – | CC[C@H](C)[C@@H]1NC(=O)[C@H](Cc2ccc(O)cc2)NC(=O)CCSSC[C@@H](C(=O)N2CCC[C@H]2C(=O)N[C@@H](CCCN=C(N)N)C(=O)NCC(N)=O)NC(=O)[C@H](CC(N)=O)NC(=O)[C@H](CCC(N)=O)NC1=O ([Mpa]YIQNCPRG-NH2; disulfide 1-6) | 890 | 256 | – |
| – | CC[C@H](C)[C@@H]1NC(=O)[C@H](Cc2ccc(O)cc2)NC(=O)[C@@H](N)CSSC[C@@H](C(=O)N2CCC[C@H]2C(=O)N[C@@H](CCCN=C(N)N)C(=O)NCC(N)=O)NC(=O)[C@H](CC(N)=O)NC(=O)[C@H](CCC(N)=O)NC1=O [VASOTOCIN] (H-CYIQNCPRG-NH2; disulfide 1-6) | 231 | 160 | – |
| – | CC[C@H](C)[C@@H]1NC(=O)[C@H](Cc2ccc(O)cc2)NC(=O)CCSSC[C@@H](C(=O)N[C@@H](CCCCNC(=O)c2ccc(N=[N+]=[N-])cc2)C(=O)N[C@@H](CCCN=C(N)N)C(=O)NCC(N)=O)NC(=O)[C@H](CC(N)=O)NC(=O)[C@H](CCC(N)=O)NC1=O ([Mpa]YIQNCK(Benzoyl(4-N3))RG-NH2; disulfide 1-6) [listing 1 of 2 here] | 19.7 | – | – |
| 210 | CC[C@H](C)[C@@H]1NC(=O)[C@@H](Cc2ccc(O)cc2)NC(=O)CCSSC[C@@H](C(=O)N[C@H](CCCCNC(=O)CCCCC2SCC3NC(=O)NC32)C(=O)N[C@@H](CCCN=C(N)N)C(=O)NCC(N)=O)NC(=O)[C@H](CC(N)=O)NC(=O)[C@@H](CCC(N)=O)NC1=O (stereo partly drawn) | 4.3 | 0 | – |
| – | CC[C@H](C)[C@@H]1NC(=O)[C@H](Cc2ccc(O)cc2)NC(=O)CCSSC[C@@H](C(=O)N[C@@H](CCCCNC(=O)c2ccc(N=[N+]=[N-])cc2)C(=O)N[C@@H](CCCN=C(N)N)C(=O)NCC(N)=O)NC(=O)[C@H](CC(N)=O)NC(=O)[C@H](CCC(N)=O)NC1=O ([Mpa]YIQNCK(Benzoyl(4-N3))RG-NH2; disulfide 1-6) [listing 2 of 2 here] | – | – | 251 |

| Compound | EC50 [2] [nM] | Antidiuretic activity [1] [U/mg] | Pressor activity [3] [U/mg] | Kb [4] [nM] |
| --- | --- | --- | --- | --- |
| N=C(N)NCCC[C@H](NC(=O)[C@@H]1CCCN1C(=O)[C@@H]1CSSC[C@H](N)C(=O)N[C@@H](Cc2ccc(O)cc2)C(=O)N[C@@H](Cc2ccccc2)C(=O)N[C@@H](CCC(N)=O)C(=O)N[C@@H](CC(N)=O)C(=O)N1)C(=O)NCC(N)=O [VASOPRESSIN] | 9.5 | – | – | – |
